Activity calls are given as the source filed them. How the calls were made is not given here.
system: Human alphaherpesvirus 1; assay: Antiviral activity against HSV1 KOS infected in african green monkey Vero cells after 3 days by plaque reduction assay; type: functional, organism-based; conditions: Human alphaherpesvirus 1, KOS, 72 h
Method in brief: (§1)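 Plaque reduction assay. Vero 76 cells at 2 × 10^5/well, grown overnight to confluence in D-MEM with 10% FBS. Infected 2 h with 50–100 PFU/well, unadsorbed virus removed. Overlay of D-MEM with 1% inactivated FBS and 0.75% methylcellulose, with or without serial compound dilutions. Incubated at 37 °C for 3 days (HSV-1 KOS, CVB-2 Ohio-1) or 5 days (RSV A2). Fixed and stained with crystal violet in 50% ethanol; plaques counted; EC50 by linear regression.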

Row | SMILES | EC50 [µM]
1 | C#C[C@@]1(O)[C@H](O)[C@@H](CO)O[C@H]1n1ccc(N)nc1=O [2'-ETHYNYL-D-CYTIDINE] | > 100
2 | Nc1ccc(-c2nc3cc(C(F)(F)F)ccc3[nH]2)cc1 | > 100
3 | O=C(CN1CCCCC1)Nc1ccc(-c2nc3cc(C(F)(F)F)ccc3[nH]2)cc1 | > 31
4 | NC(=O)c1ncn([C@@H]2O[C@H](CO)[C@@H](O)[C@H]2O)n1 [RIBAVIRIN] | > 100
5 | O=C(CN1CCSCC1)Nc1ccc(-c2nc3cc(C(F)(F)F)ccc3[nH]2)cc1 | > 100
6 | O=C(CN1CCN(c2ccccc2)CC1)Nc1ccc(-c2nc3cc(C(F)(F)F)ccc3[nH]2)cc1 | > 100

system: Bovine viral diarrhea virus 1; assay: Antiviral activity against Bovine viral diarrhea virus NADL infected in MDBK cells assessed as protection from virus-induced cytopathogenicity after 3 to 4 days by MTT method; type: functional, organism-based, Bovine viral diarrhea virus 1-NADL; conditions: Bovine viral diarrhea virus isolates and strains, MDBK
Method in brief: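 Cytopathogenicity protection assay. MDBK cells at 3 × 10^4/well, grown overnight to confluence. Infected with BVDV NADL at m.o.i. 0.01 in MEM-E with 0.5% inactivated FBS, 1 mM Na pyruvate and 1% kanamycin. Serial compound dilutions added after 1 h. After 3–4 days at 37 °C, viability read by MTT; EC50 is the concentration giving 50% protection.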

Row | SMILES | EC50 [µM]
7 | C#C[C@@]1(O)[C@H](O)[C@@H](CO)O[C@H]1n1ccc(N)nc1=O [2'-ETHYNYL-D-CYTIDINE] | 38
8 | Nc1ccc(-c2nc3cc(C(F)(F)F)ccc3[nH]2)cc1 | 15
9 | O=C(CN1CCCCC1)Nc1ccc(-c2nc3cc(C(F)(F)F)ccc3[nH]2)cc1 | 2
10 | O=C(CN1CCSCC1)Nc1ccc(-c2nc3cc(C(F)(F)F)ccc3[nH]2)cc1 | > 100
11 | O=C(CN1CCN(c2ccccc2)CC1)Nc1ccc(-c2nc3cc(C(F)(F)F)ccc3[nH]2)cc1 | > 32

system: Human immunodeficiency virus 1; assay: Antiviral activity against HIV1 3B infected in human MT4 cells assessed as protection from virus-induced cytopathogenicity after 4 days by MTT method; type: functional, organism-based; conditions: not given
Method in brief: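 MT-4 cells, 1 × 10^4/well in RPMI with or without serial compound dilutions, infected with HIV-1 IIIB, 100 CCID50 (m.o.i. 0.01). Protection from virus-induced cytopathogenicity read by MTT.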

Row | SMILES | Activity
12 | Nc1ccc(-c2nc3cc(C(F)(F)F)ccc3[nH]2)cc1 | inactive
13 | O=C(CN1CCCCC1)Nc1ccc(-c2nc3cc(C(F)(F)F)ccc3[nH]2)cc1 | inactive
14 | O=C(CN1CCSCC1)Nc1ccc(-c2nc3cc(C(F)(F)F)ccc3[nH]2)cc1 | inactive
15 | O=C(CN1CCN(c2ccccc2)CC1)Nc1ccc(-c2nc3cc(C(F)(F)F)ccc3[nH]2)cc1 | inactive

system: Respiratory syncytial virus; assay: Antiviral activity against RSV A2 infected in african green monkey Vero cells after 5 days by plaque reduction assay; type: functional, organism-based; conditions: human respiratory syncytial virus, A2, Vero, 120 h; method in brief: as §1

Row | SMILES | EC50 [µM]
16 | C#C[C@@]1(O)[C@H](O)[C@@H](CO)O[C@H]1n1ccc(N)nc1=O [2'-ETHYNYL-D-CYTIDINE] | > 100
17 | NC(=O)c1ncn([C@@H]2O[C@H](CO)[C@@H](O)[C@H]2O)n1 [RIBAVIRIN] | 7

system: not listed separately; assay: Cytotoxicity against african green monkey Vero cells; type: cell-based; conditions: chlorocebus sabaeus
Method in brief: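 Vero 76 monolayers exposed to serial compound dilutions, run in parallel on the same 24-well plates as the plaque-reduction assays. CC50 is the concentration reducing viability of mock-infected cells by 50%.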

Row | SMILES | CC50 [µM]
18 | C#C[C@@]1(O)[C@H](O)[C@@H](CO)O[C@H]1n1ccc(N)nc1=O [2'-ETHYNYL-D-CYTIDINE] | > 100
19 | Nc1ccc(-c2nc3cc(C(F)(F)F)ccc3[nH]2)cc1 | > 100
20 | O=C(CN1CCCCC1)Nc1ccc(-c2nc3cc(C(F)(F)F)ccc3[nH]2)cc1 | 31
21 | NC(=O)c1ncn([C@@H]2O[C@H](CO)[C@@H](O)[C@H]2O)n1 [RIBAVIRIN] | > 100
22 | O=C(CN1CCSCC1)Nc1ccc(-c2nc3cc(C(F)(F)F)ccc3[nH]2)cc1 | > 100
23 | O=C(CN1CCN(c2ccccc2)CC1)Nc1ccc(-c2nc3cc(C(F)(F)F)ccc3[nH]2)cc1 | > 100

system: not listed separately; assay: Cytotoxicity against MDBK cells after 48 to 96 hrs by MTT assay; type: cell-based, Bos taurus; conditions: cattle, MDBK cells
Method in brief: (§2)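 Cell seeding: MDBK at 6 × 10^5 cells/mL in MEM-E with 10% horse serum and 1 mM Na pyruvate; BHK at 1 × 10^6 cells/mL in MEM-E with 10% FBS. Serial compound dilutions, 37 °C, 5% CO2. Viability of mock-infected cells by MTT after 48–96 h; CC50 is the concentration reducing viability by 50%.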

Row | SMILES | CC50 [µM]
24 | C#C[C@@]1(O)[C@H](O)[C@@H](CO)O[C@H]1n1ccc(N)nc1=O [2'-ETHYNYL-D-CYTIDINE] | > 100
25 | Nc1ccc(-c2nc3cc(C(F)(F)F)ccc3[nH]2)cc1 | 82
26 | O=C(CN1CCCCC1)Nc1ccc(-c2nc3cc(C(F)(F)F)ccc3[nH]2)cc1 | 6
27 | NC(=O)c1ncn([C@@H]2O[C@H](CO)[C@@H](O)[C@H]2O)n1 [RIBAVIRIN] | > 100
28 | O=C(CN1CCSCC1)Nc1ccc(-c2nc3cc(C(F)(F)F)ccc3[nH]2)cc1 | > 100
29 | O=C(CN1CCN(c2ccccc2)CC1)Nc1ccc(-c2nc3cc(C(F)(F)F)ccc3[nH]2)cc1 | 32

system: not listed separately; assay: Cytotoxicity against BHK cells after 48 to 96 hrs by MTT assay; type: cell-based, Mesocricetus auratus; conditions: hamster; method in brief: as §2

Row | SMILES | CC50 [µM]
30 | C#C[C@@]1(O)[C@H](O)[C@@H](CO)O[C@H]1n1ccc(N)nc1=O [2'-ETHYNYL-D-CYTIDINE] | > 100
31 | Nc1ccc(-c2nc3cc(C(F)(F)F)ccc3[nH]2)cc1 | 100
32 | O=C(CN1CCCCC1)Nc1ccc(-c2nc3cc(C(F)(F)F)ccc3[nH]2)cc1 | 12
33 | NC(=O)c1ncn([C@@H]2O[C@H](CO)[C@@H](O)[C@H]2O)n1 [RIBAVIRIN] | > 100
34 | O=C(CN1CCSCC1)Nc1ccc(-c2nc3cc(C(F)(F)F)ccc3[nH]2)cc1 | > 100
35 | O=C(CN1CCN(c2ccccc2)CC1)Nc1ccc(-c2nc3cc(C(F)(F)F)ccc3[nH]2)cc1 | > 100

system: Vaccinia virus; assay: Antiviral activity against Vaccinia virus Elstree-Lister infected in african green monkey Vero cells after 3 days by plaque reduction assay; type: functional, organism-based; conditions: Orthopoxvirus vaccinia, 72 h

Row | SMILES | EC50 [µM]
36 | C#C[C@@]1(O)[C@H](O)[C@@H](CO)O[C@H]1n1ccc(N)nc1=O [2'-ETHYNYL-D-CYTIDINE] | > 100
37 | NC(=O)c1ncn([C@@H]2O[C@H](CO)[C@@H](O)[C@H]2O)n1 [RIBAVIRIN] | > 100

system: Poliovirus 1; assay: Antiviral activity against Polio virus type1 Sabin strain Chat infected in african green monkey Vero cells after 2 days by plaque reduction assay; type: functional, organism-based, Human poliovirus 1 strain Sabin; conditions: Enterovirus C, 48 h

Row | SMILES | EC50 [µM]
38 | C#C[C@@]1(O)[C@H](O)[C@@H](CO)O[C@H]1n1ccc(N)nc1=O [2'-ETHYNYL-D-CYTIDINE] | 23
39 | Nc1ccc(-c2nc3cc(C(F)(F)F)ccc3[nH]2)cc1 | 47
40 | O=C(CN1CCCCC1)Nc1ccc(-c2nc3cc(C(F)(F)F)ccc3[nH]2)cc1 | > 31
41 | NC(=O)c1ncn([C@@H]2O[C@H](CO)[C@@H](O)[C@H]2O)n1 [RIBAVIRIN] | > 100
42 | O=C(CN1CCSCC1)Nc1ccc(-c2nc3cc(C(F)(F)F)ccc3[nH]2)cc1 | > 100
43 | O=C(CN1CCN(c2ccccc2)CC1)Nc1ccc(-c2nc3cc(C(F)(F)F)ccc3[nH]2)cc1 | > 100

system: Vesicular stomatitis virus; assay: Antiviral activity against VSV Indiana lab infected in african green monkey Vero cells after 2 days by plaque reduction assay; type: functional, organism-based; conditions: not given

Row | SMILES | Activity
44 | Nc1ccc(-c2nc3cc(C(F)(F)F)ccc3[nH]2)cc1 | inactive
45 | O=C(CN1CCCCC1)Nc1ccc(-c2nc3cc(C(F)(F)F)ccc3[nH]2)cc1 | inactive
46 | O=C(CN1CCSCC1)Nc1ccc(-c2nc3cc(C(F)(F)F)ccc3[nH]2)cc1 | inactive
47 | O=C(CN1CCN(c2ccccc2)CC1)Nc1ccc(-c2nc3cc(C(F)(F)F)ccc3[nH]2)cc1 | inactive

system: not listed separately; assay: Cytotoxicity against human MT4 cells after 96 hrs by MTT assay; type: cell-based; conditions: MT4 cells
Method in brief: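 Exponentially growing MT-4 cells at 1 × 10^5 cells/mL in RPMI-1640 with 10% FCS, exposed to serial compound dilutions at 37 °C, 5% CO2. Viability by MTT after 96 h; CC50 is the concentration reducing viability of mock-infected cells by 50%.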

Row | SMILES | CC50 at 96 h [µM]
48 | C#C[C@@]1(O)[C@H](O)[C@@H](CO)O[C@H]1n1ccc(N)nc1=O [2'-ETHYNYL-D-CYTIDINE] | ≥ 100
49 | Nc1ccc(-c2nc3cc(C(F)(F)F)ccc3[nH]2)cc1 | 62
50 | O=C(CN1CCCCC1)Nc1ccc(-c2nc3cc(C(F)(F)F)ccc3[nH]2)cc1 | 6
51 | O=C(CN1CCSCC1)Nc1ccc(-c2nc3cc(C(F)(F)F)ccc3[nH]2)cc1 | 6
52 | O=C(CN1CCN(c2ccccc2)CC1)Nc1ccc(-c2nc3cc(C(F)(F)F)ccc3[nH]2)cc1 | 0.9

system: Yellow fever virus; assay: Antiviral activity against Yellow fever virus 17D infected in BHK cells assessed as protection from virus-induced cytopathogenicity after 3 to 4 days by MTT method; type: functional, organism-based; conditions: not given

Row | SMILES | EC50 [µM]
53 | C#C[C@@]1(O)[C@H](O)[C@@H](CO)O[C@H]1n1ccc(N)nc1=O [2'-ETHYNYL-D-CYTIDINE] | > 100
54 | Nc1ccc(-c2nc3cc(C(F)(F)F)ccc3[nH]2)cc1 | > 100
55 | O=C(CN1CCCCC1)Nc1ccc(-c2nc3cc(C(F)(F)F)ccc3[nH]2)cc1 | > 12
56 | NC(=O)c1ncn([C@@H]2O[C@H](CO)[C@@H](O)[C@H]2O)n1 [RIBAVIRIN] | > 100
57 | O=C(CN1CCSCC1)Nc1ccc(-c2nc3cc(C(F)(F)F)ccc3[nH]2)cc1 | > 100
58 | O=C(CN1CCN(c2ccccc2)CC1)Nc1ccc(-c2nc3cc(C(F)(F)F)ccc3[nH]2)cc1 | > 100

system: Coxsackievirus B2; assay: Antiviral activity against Human coxsackievirus B2 Ohio-1 infected in african green monkey Vero cells after 3 days by plaque reduction assay; type: functional, organism-based, Coxsackievirus B2 (strain Ohio-1); conditions: Enterovirus B, Vero, 72 h; method in brief: as §1

Row | SMILES | EC50 [µM]
59 | C#C[C@@]1(O)[C@H](O)[C@@H](CO)O[C@H]1n1ccc(N)nc1=O [2'-ETHYNYL-D-CYTIDINE] | 27
60 | Nc1ccc(-c2nc3cc(C(F)(F)F)ccc3[nH]2)cc1 | 17
61 | O=C(CN1CCCCC1)Nc1ccc(-c2nc3cc(C(F)(F)F)ccc3[nH]2)cc1 | 9
62 | NC(=O)c1ncn([C@@H]2O[C@H](CO)[C@@H](O)[C@H]2O)n1 [RIBAVIRIN] | > 100
63 | O=C(CN1CCSCC1)Nc1ccc(-c2nc3cc(C(F)(F)F)ccc3[nH]2)cc1 | > 100
64 | O=C(CN1CCN(c2ccccc2)CC1)Nc1ccc(-c2nc3cc(C(F)(F)F)ccc3[nH]2)cc1 | > 100

Source: ChEMBL document CHEMBL1156237, “Antiviral activity of benzimidazole derivatives. II. Antiviral activity of 2-phenylbenzimidazole derivatives” (Bioorg Med Chem, 2010)
